CFTR F508del cor – CFTR F508del correction in bronchial cells; CFBE cells, YFP halide quenching; stimulated with forskolin plus potentiator P3; % fluorescence drop versus neutral controls; activity (quench increase), % at 7.58 µM; 350,000 compounds, 0.36% hits;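 active = mean added fluorescence quench of at least 8% versus neutral control, with both replicates also reaching 8%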;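 note: cells transiently co-express mutant CFTR-F508del with the halide-sensitive YFP; corrector assay measuring rescue of mutant channel to the surface after 24 h compound exposure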
E-sel inducer – E-selectin induction on HUVECs | HUVEC E-selectin immunofluorescence imaging; normalized: neutral wells 0, TNF-alpha wells 100 | activation, % at 7.58 µM | 260,000 compounds, 0.37% hits;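 active = mean E-selectin-positive cell signal at least 10% of the positive control, reached in at least 60% of replicates, without over 20% cell loss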
Target sequence (P16581 whole entry, looked up): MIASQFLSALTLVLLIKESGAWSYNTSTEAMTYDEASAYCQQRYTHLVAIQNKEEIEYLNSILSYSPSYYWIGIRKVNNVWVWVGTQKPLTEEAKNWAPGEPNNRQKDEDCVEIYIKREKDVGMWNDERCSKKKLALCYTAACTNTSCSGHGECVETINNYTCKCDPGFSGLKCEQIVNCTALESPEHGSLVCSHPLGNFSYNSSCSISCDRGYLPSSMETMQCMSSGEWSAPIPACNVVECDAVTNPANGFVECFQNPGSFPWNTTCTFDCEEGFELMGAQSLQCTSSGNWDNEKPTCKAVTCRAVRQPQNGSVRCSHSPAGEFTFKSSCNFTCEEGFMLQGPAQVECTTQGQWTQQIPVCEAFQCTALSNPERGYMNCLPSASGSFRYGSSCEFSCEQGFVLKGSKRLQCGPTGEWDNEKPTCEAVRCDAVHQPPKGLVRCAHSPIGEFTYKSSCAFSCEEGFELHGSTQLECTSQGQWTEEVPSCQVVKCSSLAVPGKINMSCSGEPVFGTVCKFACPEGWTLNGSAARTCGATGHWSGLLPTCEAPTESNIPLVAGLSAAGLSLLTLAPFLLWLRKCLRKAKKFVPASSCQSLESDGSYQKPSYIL
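System: HUVEC / Compound: single concentration / Signal: immunofluorescence imaging / Read-out: percent E-selectin-positive cells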
S100A4 inh HTS – inhibitors of human S100A4 binding to myosin IIA peptide; AID 652163; P26447; S100A4/TAMRA-MyoIIA peptide fluorescence polarization; inhibition, % at 10.7 µM; 360,000 compounds, 0.14% hits;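 active = mean inhibition of at least 70% across replicates, with every replicate also reaching that level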
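Material: S100A4 monomer protein / Buffer or medium: 50 mM HEPES pH 7.2, 10 mM CaCl2, 100 mM KCl / Times: 5 min incubation before reading / Benchmarks: neutral control DMSO, positive control TFP / Reagent: labelled myosin peptide probe, 5 nM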
FGF22 binding – binders of recombinant human FGF22 by thermal shift | SYPRO orange fluorescence; percent of sucrose octasulfate shift, DMSO zero | activity (Tm shift, normalised), % at 9.99 µM | 340,000 compounds, 1.5% hits;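 active = mean Tm shift, scaled 0 neutral to 100 positive control, at about 1.3% or above, every replicate too, limit read from the data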
Env fusion inh – blocks HIV Env-driven cell-cell fusion | HeLa-JRFL Env/CEM21 cell fusion, luciferase | inhibition, % at 12.3 µM | 360,000 compounds, 1.1% hits | AID 651610;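 active = mean replicate inhibition score of at least 50 and every replicate individually at or above 50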
A number is an active result; [ ] = another dose, or the depositor's remark. An excerpt weighted towards active compounds, which were near 2.7% of everything screened.

For COc1ccc(C2CN=NC23CCc2ccccc2C3=O)cc1 (stereo not given) the results were CFTR F508del cor 16, E-sel inducer inactive, S100A4 inh HTS inactive, FGF22 binding inactive and Env fusion inh inactive.
O=C(Nc1cccc(F)c1)N[C@H]1CC[C@@H](CCNS(=O)(=O)c2cccc(Cl)c2)O[C@H]1CO was read as CFTR F508del cor inactive, E-sel inducer inactive, S100A4 inh HTS inactive, FGF22 binding inactive and Env fusion inh 96[16.7 µM].
Screening OC(Cc1ccccc1Br)c1ncc(-c2ccc(Cl)cc2)[nH]1 (stereo not given) returned CFTR F508del cor inactive, E-sel inducer 159, S100A4 inh HTS inactive, FGF22 binding 2.7 and Env fusion inh inactive.
`CC(C)CC#Cc1ccc2c(c1)O[C@@H](CN(C)C(=O)c1ccccc1F)[C@H](C)CN([C@@H](C)CO)S2(=O)=O` gave CFTR F508del cor inactive, E-sel inducer inactive, S100A4 inh HTS inactive, FGF22 binding inactive and Env fusion inh inconclusive.
Screening C[C@H](CO)N1C[C@H](C)[C@@H](CN(C)Cc2ccc(C(F)(F)F)cc2)Oc2c(NS(C)(=O)=O)cccc2C1=O returned CFTR F508del cor inactive, E-sel inducer 198 and Env fusion inh inactive.
`O=C(NCc1cccnc1)c1c(O)c2cccc3c2n(c1=O)CCC3` gave CFTR F508del cor inactive, S100A4 inh HTS inactive, FGF22 binding 43.1 and Env fusion inh inactive.
For Cc1noc(C)c1NC(=O)N(C)C[C@H]1Oc2c(NS(=O)(=O)c3ccccc3)cccc2C(=O)N([C@@H](C)CO)C[C@@H]1C the results were CFTR F508del cor inactive, E-sel inducer inactive, S100A4 inh HTS inactive, FGF22 binding inactive and Env fusion inh inactive.
Screening C[C@H](CO)N1C[C@H](C)[C@H](CN(C)Cc2ccc(C(F)(F)F)cc2)OCCCC[C@H](C)Oc2ccc(NC(=O)Nc3ccccc3)cc2C1=O returned CFTR F508del cor inactive, E-sel inducer inactive, FGF22 binding inactive and Env fusion inh 73[16.7 µM].
Screening C[C@@H]1CN([C@H](C)CO)C(=O)Cc2cc(NS(=O)(=O)c3cccs3)ccc2O[C@H]1CN(C)CC1CC1 returned CFTR F508del cor inactive, E-sel inducer inactive, S100A4 inh HTS inactive and FGF22 binding inactive.
Screening C[C@H]1CN([C@@H](C)CO)C(=O)c2cc(-c3ccc(C#N)cc3)cnc2O[C@@H]1CN(C)Cc1cncnc1 returned CFTR F508del cor inactive, E-sel inducer inactive, S100A4 inh HTS inactive, FGF22 binding inactive and Env fusion inh inactive.
Screening Nc1ccc(C(=O)Nc2ccc3nc(-c4ccncc4)[nH]c3c2)cc1 returned CFTR F508del cor inactive, S100A4 inh HTS inactive, FGF22 binding 44.4 and Env fusion inh inactive.
For Cc1c(NC(=O)c2cccc(NC(=O)COc3ccccc3C#N)c2)c(=O)n(-c2ccccc2)n1C the results were CFTR F508del cor inactive, E-sel inducer inactive, S100A4 inh HTS inactive, FGF22 binding inactive and Env fusion inh 60.
For N/C(=N\OC(=O)c1cc(Br)ccc1Cl)c1ccccn1 the results were CFTR F508del cor inactive, S100A4 inh HTS inactive, FGF22 binding 43 and Env fusion inh inactive.
COc1ccc(NC(=O)N(C)C[C@@H]2Oc3ccc(NC(=O)CCC(F)(F)F)cc3CC(=O)N([C@@H](C)CO)C[C@H]2C)cc1 was read as CFTR F508del cor inactive, E-sel inducer inactive, S100A4 inh HTS inactive, FGF22 binding inactive and Env fusion inh inactive.
Screening Cc1noc(C)c1S(=O)(=O)Nc1ccc2c(c1)C(=O)N([C@@H](C)CO)C[C@@H](C)[C@@H](CN(C)C(=O)Nc1ccc3c(c1)OCO3)OCCCC[C@H](C)O2 returned CFTR F508del cor inactive, E-sel inducer inactive, S100A4 inh HTS inactive, FGF22 binding inactive and Env fusion inh inactive.
`CCC1CCCCN1S(=O)(=O)c1ccc(NC(=O)c2ccncc2)cc1` (stereo not given) gave CFTR F508del cor inactive, E-sel inducer inactive, S100A4 inh HTS inactive, FGF22 binding inactive and Env fusion inh 63.
`C[C@@H]1CN([C@@H](C)CO)C(=O)c2cccc(NC(=O)Nc3ccc4c(c3)OCO4)c2O[C@H]1CN(C)S(=O)(=O)c1ccccc1` gave CFTR F508del cor 9.0, E-sel inducer inactive, S100A4 inh HTS inactive, FGF22 binding inactive and Env fusion inh inactive.
CC(C)(C)c1ccc(C(=O)N2CCCCCC2=O)cc1 was read as Env fusion inh 91.
Screening Cc1csc(-c2nc3ccccc3n2C(C(=O)NC(C)(C)C)c2ccccc2)c1 (stereo not given) returned CFTR F508del cor inactive, E-sel inducer inactive, S100A4 inh HTS inactive, FGF22 binding inactive and Env fusion inh 56.9.
O=C(Cc1ccc(Cl)c(Cl)c1)OCC(=O)c1ccc[nH]1 was read as Env fusion inh inactive.
Screening Cc1n[nH]c(C)c1CCCCOc1ccccc1 returned CFTR F508del cor inactive, S100A4 inh HTS inactive, FGF22 binding 44 and Env fusion inh inactive.
CCC(=O)Nc1ccc2c(c1)C(=O)N(C)C[C@@H](OC)[C@@H](C)CN(Cc1cncnc1)[C@H](C)CO2 was read as CFTR F508del cor inactive and E-sel inducer inactive.
`C[C@H](CO)N1C[C@H](C)[C@@H](CN(C)C(=O)Nc2cccc3ccccc23)OCCCC[C@H](C)Oc2ccc(NS(=O)(=O)c3ccc(Cl)cc3)cc2C1=O` gave CFTR F508del cor inactive, S100A4 inh HTS inactive, FGF22 binding inactive and Env fusion inh inactive.
Screening O=C(N[C@@H]1CC[C@H](CC(=O)N2CCCCC2)O[C@@H]1CO)c1cccc(F)c1 returned CFTR F508del cor inactive, E-sel inducer inactive, S100A4 inh HTS inactive, FGF22 binding inactive and Env fusion inh inactive.
For COc1ccccc1-c1ccc2n(c1=O)C[C@@H]1[C@@H](CO)[C@H](C(=O)N(C)C)N(C(=O)c3cccnc3)[C@H]21 the results were E-sel inducer inactive, S100A4 inh HTS inactive and FGF22 binding inactive.
For CC(=O)N(c1ccccc1C)S(=O)(=O)c1ccc(Cl)cc1 the results were CFTR F508del cor inactive, S100A4 inh HTS inactive, FGF22 binding 43 and Env fusion inh inactive.
For CN(C)Cc1cn(CC[C@@H]2CC[C@H](N)[C@H](CO)O2)nn1 the results were CFTR F508del cor inactive, E-sel inducer inactive, S100A4 inh HTS inactive, FGF22 binding inactive and Env fusion inh 63.1[16.7 µM].
CO[C@@H]1CN(C)C(=O)c2cc(NC(=O)C3CC3)ccc2OC[C@@H](C)N(C(=O)Nc2ccc(C(F)(F)F)cc2)C[C@H]1C was read as CFTR F508del cor inactive, E-sel inducer inactive, S100A4 inh HTS inactive and FGF22 binding inactive.
C[C@@H]1CN([C@@H](C)CO)C(=O)Cc2cc(NC(=O)Cn3cnnn3)ccc2O[C@H]1CN(C)Cc1ccc(C(=O)O)cc1 was read as CFTR F508del cor inactive, E-sel inducer inactive, S100A4 inh HTS inactive, FGF22 binding inactive and Env fusion inh inactive.
`CC(C)N(Cc1nc(-c2ccc(Cl)cc2)no1)C(=O)CN(C)S(=O)(=O)c1ccc(Cl)cc1` gave CFTR F508del cor inactive, S100A4 inh HTS inactive and FGF22 binding inactive.
For COc1ccc(NC(=O)N(C)C[C@H]2Oc3ccc(NC(=O)NC4CCCCC4)cc3CC(=O)N([C@H](C)CO)C[C@@H]2C)cc1 the results were CFTR F508del cor inactive, E-sel inducer inactive, S100A4 inh HTS inactive, FGF22 binding inactive and Env fusion inh inactive.
`CCOc1ccc2nc(Cl)sc2c1` gave CFTR F508del cor inactive, S100A4 inh HTS inactive, FGF22 binding 43 and Env fusion inh inactive.
